Compound activity from PubChem.
Compounds with a hit are over-represented: about 1.5% of the library has one in this group of screens.
Rev-erbA mod – modulates human Rev-erb alpha binding to DNA; P20393; AID 1259318; Rev-erbα–FITC-DNA binding, fluorescence polarization, 90 min; 370,000 compounds, 0.79% hits; activity, % at 10 µM;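 active = activity above about 14%, limit read from the data; passing the limit was not always enough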;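 note: 0% = DMSO wells with 35 nM protein and 100% = DMSO wells with 750 nM protein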
Target sequence (P20393 whole entry, looked up): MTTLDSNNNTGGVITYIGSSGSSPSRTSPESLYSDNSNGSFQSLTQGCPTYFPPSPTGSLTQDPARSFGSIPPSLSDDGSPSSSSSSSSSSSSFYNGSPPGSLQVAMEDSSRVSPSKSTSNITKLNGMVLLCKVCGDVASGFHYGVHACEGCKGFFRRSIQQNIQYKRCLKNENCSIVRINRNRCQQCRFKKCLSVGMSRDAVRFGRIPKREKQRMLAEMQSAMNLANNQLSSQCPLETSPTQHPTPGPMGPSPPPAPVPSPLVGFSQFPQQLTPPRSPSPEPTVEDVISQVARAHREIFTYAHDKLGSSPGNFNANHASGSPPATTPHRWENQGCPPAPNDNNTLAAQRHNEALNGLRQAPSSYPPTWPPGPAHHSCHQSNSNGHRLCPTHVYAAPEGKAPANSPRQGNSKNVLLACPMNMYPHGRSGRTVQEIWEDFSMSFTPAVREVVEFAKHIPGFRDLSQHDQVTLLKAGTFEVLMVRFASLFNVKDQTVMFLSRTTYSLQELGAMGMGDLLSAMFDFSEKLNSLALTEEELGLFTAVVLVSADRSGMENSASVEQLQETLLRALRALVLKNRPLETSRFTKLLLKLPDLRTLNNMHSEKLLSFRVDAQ
PG9 binder – binds the HIV-1 gp120 antibody PG9; 360,000 compounds, 0.43% hits; AID 624416; TR-FRET gp120-PG9 antibody binding; inhibition, % at 6.7 µM; in the data active = inhibition above about 8.5%
NR2E3 ag-1 – human photoreceptor-specific nuclear receptor agonism; inhibition of corepressor binding, % at 3.98 µM; AID 602229; CHO-S Gal4-NCOR/VP16-NR2E3 two-hybrid, luciferase; Q9Y5X4; 360,000 compounds, 0.35% hits;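 active = inhibition above the mean of all tested compounds plus 3 SD, cut at about 70% in these data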;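 note: 0% = DMSO with NR2E3 transfected cells and 100% = cells lacking NR2E3 construct; higher means lower luciferase signal from less NR2E3 corepressor binding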
NR2E3 ag-2 – activates human photoreceptor nuclear receptor NR2E3; inhibition of corepressor binding, % at 4.78 µM; 320,000 compounds, 0.12% hits; Q9Y5X4; GST-NR2E3/biotin-RetCOR TR-FRET, 1536-well;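 active = percent inhibition above the cutoff of mean plus 3 SD of all tested compounds, set per screening campaign, cut at about 20% in these data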;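 note: 0% = DMSO wells and 100% = biotin wells as full block of FRET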
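Format: 1536-well format; test system: GST-NR2E3 and biotin-RetCOR proteins; read-out basis: percent inhibition of TR-FRET ratio; timing: 5 h incubation at 4 °C; detection: time-resolved FRET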
NR2E3 ag conf – confirmation of human NR2E3 agonists | inhibition, % at 3.98 µM | shares compounds with NR2E3 ag-1 | CHO-S mammalian two-hybrid NR2E3-NCOR, luciferase luminescence | 2,300 compounds, 51% hits | AID 624378;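 active = average inhibition above a cutoff equal to the mean inhibition of all tested compounds plus one SD, cut at about 70% in these data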;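 note: 0% = DMSO in NR2E3 cells and 100% = DMSO in cells lacking NR2E3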
VP16 counter – GAL4-VP16 reporter inhibition in NR2E3 agonist counterscreen. CHO-S GAL4-VP16 luciferase reporter, luminescence. inhibition, % at 3.98 µM. 2,300 compounds, 29% hits. shares compounds with NR2E3 ag-1;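 active = mean inhibition above a cutoff equal to the average over all tested compounds plus one standard deviation, cut at about 70% in these data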;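 note: luciferase from a UAS reporter driven by GAL4-VP16 transactivation; 0% = DMSO with VP16-transfected cells and 100% = DMSO with cells lacking VP16; higher means less reporter light so more repression of VP16 activity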
* marks the source's active call; other numbers are inactive results; nt = not tested or not shown.

SMILES	Rev-erbA mod	PG9 binder	NR2E3 ag-1	NR2E3 ag-2	NR2E3 ag conf	VP16 counter
O=c1c2ccccc2oc2cc(C#CC3(O)CCCCC3)ccc12	-4	0	70	2	59	16
Nc1ncnc2c1c(-c1ccc(Oc3ccccc3)cc1)cn2C1CCCC1	0	0	74*	4	86*	72*
CC(=O)Nc1ccc(NC(=O)CSc2nc3ccccc3nc2N2CCCCC2)cc1	-4	-2	1	5	nt	nt
Cc1ccc(-c2nc(CS(=O)CC(=O)N3CCN(c4ccc(F)cc4)CC3)c(C)o2)cc1 (stereo not given)	-2	-3	53	3	29	40
CCN1/C(=C/C(C)=C/c2sc3ccccc3[n+]2CC)Sc2ccccc21	-10	-25	92*	-18	100*	95*
c1cc(CNc2ccc3c(c2)OCCO3)ccn1	-6	-1	62	-4	-4	-2
O=C(Nc1ccc(Br)cc1)c1ccc2ncsc2c1	-2	-1	-236	-3	nt	nt
NC(=NCc1ccccc1)NC(=O)OCc1ccccc1	-3	nt	nt	nt	nt	nt
Clc1ccc(OCCN2CCN(c3ncnc4sccc34)CC2)cc1	6	1	89*	-2	98*	93*
Cn1c(SCc2cccc([N+](=O)[O-])c2)nc2ccccc2c1=O	-2	-4	49	2	83*	65
CSCCCNC(=O)CN1C(=O)C2CCCCN2C(=O)c2ccccc21 (stereo not given)	5	nt	nt	nt	nt	nt
O=C(CCc1ccccc1)c1ccc2c(c1)OCCCO2	6	1	-156	-1	nt	nt
COc1ccc(-c2c(C#Cc3ccsc3)c3cc(-c4ccc5[nH]ccc5c4)ccc3n2C)cc1	4	-1	7	0	nt	nt
O=C(c1ccc(O)c(Br)c1)c1cc(Br)ccc1O	-2	-2	85*	nt	96*	74*
O=c1c(Sc2ccccc2)c(C(F)(F)F)[nH]n1-c1ccccc1	-2	-2	57	3	97*	74*
CCCOc1ccc(Cn2cnc3ccccc32)cc1	-4	0	56	-4	78*	59
COC(=O)[C@H]1C[C@@]2(n3ccc4ccccc43)c3ccccc3N[C@H]2N1	1	nt	nt	nt	nt	nt
Cc1cc2cccc(C)c2nc1SCC(=O)NCC1CCCO1 (stereo not given)	4	-1	-28	6	nt	nt
CC1=CC(C)(C)N2C(=O)C3(NCCc4c3[nH]c3ccccc43)c3cc(C)cc1c32 (stereo not given)	3	-2	57	-1	12	6
O=c1cc(C(F)(F)F)nc(SC/C=C/c2ccccc2)[nH]1	nt	nt	52	1	77*	29
O=C(NCc1ccncc1)c1cccc(S(=O)(=O)N2CCc3ccccc32)c1	-3	-1	53	0	34	36
Cc1c(/C(O)=C2/C(=O)C(=O)N(Cc3cccnc3)C2c2ccccn2)cnn1-c1ccccc1 (stereo not given)	1	3	83*	2	30	48
CC(=O)N1CC(C)Sc2ccc(S(=O)(=O)NCCc3ccc(C)cc3)cc21 (stereo not given)	-2	3	80*	3	74*	68
Cc1csc2ncnc(N3CCN(C(=S)Nc4ccc(C(F)(F)F)cc4)CC3)c12	8	2	66	-2	95*	83*
Cc1cccc(-c2nc(CN3CCCC(C(=O)NC4CCCC4)C3)c(C)o2)c1 (stereo not given)	3	0	17	5	nt	nt
SMILES	Rev-erbA mod	PG9 binder	NR2E3 ag-1	NR2E3 ag-2	NR2E3 ag conf	VP16 counter
Cc1ccccc1-c1cc(C(=O)Nc2sc(C(=O)OC(C)C)c(C)c2C#N)c2ccccc2n1	3	-2	92*	-3	100*	88*
c1ccc(CNc2nc(-c3ccccn3)nc3ccccc23)cc1	3	-1	95*	-3	99*	59
CC1(C)CC(=Cc2cc(O)ccc2[N+](=O)[O-])C(=O)c2ccccc21	nt	nt	98*	nt	99*	71*
COc1ccc(NC(=O)c2sc(=O)n(Cc3ccc(F)c(Cl)c3)c2C)cc1OC	7	0	57	nt	76*	28
O=C(COC(=O)c1ccc(Sc2ncn[nH]2)c([N+](=O)[O-])c1)Nc1ccc(Cl)c(Cl)c1	-6	nt	nt	nt	nt	nt
CN(C(=O)CCn1nnc(-c2cccs2)n1)C1CCCCC1	8	nt	nt	nt	nt	nt
COc1ccccc1CC(=O)N1CCN(c2cccc(C(F)(F)F)c2)CC1	-2	-1	50	2	94*	71*
COc1cccc2c1C(=O)c1c(O)c3c(c(O)c1C2=O)CC(O)(C(C)=O)CC3OC1CC(N(C)C)C(O)C(C)O1 (stereo not given)	15	-9	88*	nt	100*	52
Cc1c(N=C2N=C(NC(=O)NC(C)(C)C)c3ccccc32)c(=O)n(-c2ccccc2)n1C	0	-4	-3	3	nt	nt
NC(=O)c1ccc(N2CCN(S(=O)(=O)c3ccccc3)CC2)c([N+](=O)[O-])c1	0	0	74*	2	87*	69
CC(=O)NC(c1cccs1)c1cc([N+](=O)[O-])c2cccnc2c1O (stereo not given)	-1	0	81*	2	98*	54
CC(CCC(=O)NN)C1CCC2C3CCC4CC(O)CCC4(C)C3CCC12C (stereo not given)	-1	1	6	nt	nt	nt
COCCn1c(C)cc(C(=O)COC(=O)c2ccccc2Br)c1C	-3	0	79*	0	26	35
O=[N+]([O-])c1ccc(NC(=S)NCCc2ccc(F)cc2)cc1	5	-3	63	-3	77*	48
COc1cccc(-c2nnc3n2N=C(C(C)(C)C)CS3)c1	-2	0	69	3	29	51
NC(=S)NN=Cc1nccc2c(C(F)(F)F)cccc12	-11	-3	65	nt	-10	21
COc1ccc(-c2c(C#Cc3ccsc3)c3cc(-c4ccc(C(N)=O)cc4)ccc3n2C)cc1	-2	-1	13	nt	nt	nt
O[C@@H](COc1cccc2ncccc12)CN1CCN(C2c3ccccc3[C@@H]3[C@H](c4ccccc42)C3(F)F)CC1 (stereo not given in full)	-2	nt	nt	nt	nt	nt
CCCC1CCC2(CCCN2CCOC(=O)Nc2ccc(F)cc2)CC1 (stereo not given)	-3	nt	nt	nt	nt	nt
CC(c1c[nH]c2ccccc12)c1c[nH]c2ccc(Br)cc12 (stereo not given)	-3	nt	nt	nt	nt	nt
O=C(Nc1nnc(-c2ccccc2)o1)c1cccc(N2C(=O)CCC2=O)c1	-4	1	-5	2	nt	nt
CC(=O)Nc1ccc(/C=C/COC(C)=O)cc1C	-9	nt	nt	nt	nt	nt
CCCC(=O)NC(c1cccs1)c1cc([N+](=O)[O-])c2cccnc2c1O (stereo not given)	9	-3	16	-2	nt	nt
Cc1ccc2nc(N3CCN(C=O)CC3)nc(-c3ccccc3)c2c1	-3	-1	-18	-3	nt	nt
Cc1ccccc1CS(=O)(=O)Cc1ccc(C(=O)Nc2ccccc2C)o1	-2	nt	nt	nt	nt	nt
C(=Cc1cnc2ccccc2n1)c1ccc2c(c1)OCO2	-4	-18	52	nt	37	-3
CC(Oc1ccc(Cl)cc1Cl)c1ccnc(N)n1 (stereo not given)	4	-3	1	-2	nt	nt
Cc1cc(C)c(C(=O)/C=C/c2ccc(C(C)C)cc2)c(=O)[nH]1	4	2	82*	-4	nt	nt
